Compound activity (PubChem)
TDP2 absorb = blocks human TDP2 phosphodiesterase activity; O95551; actives 0.34% (n = 370,000); inhibition, % at 12.8 µM; recombinant TDP2, T5PNP hydrolysis, p-nitrophenol absorbance 415 nm;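 active = inhibition above the mean of all tested compounds plus 3 SD, set per campaign, cut at about 25% in these data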;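 also: 0% = DMSO with enzyme and 100% = buffer with substrate but no TDP2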
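Material: recombinant human TDP2; quantity: TDP2 enzyme at 120 nM final; medium: Tris-HCl pH 7.5 with MgCl2; compound: single concentration, 12.8 µM nominal, with 1% DMSO; incubation: 2 h enzyme incubation at 37 °C; signal: epi absorbance; measure: percent inhibition; benchmarks: high control without enzyme, low control DMSO plus TDP2; repeats: singlicate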
PRMT1 inh = blocks human protein arginine methyltransferase 1 | recombinant PRMT1, activity-based probe fluorescence polarization | inhibition, % at 2.79 µM | Q99873 | actives 1.3% (n = 370,000) | AID 652257;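 active = inhibition above about 21% made by adding two undisclosed values, limit read from the data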
MBD2 inh = inhibitors of human MBD2 binding to methylated oligonucleotide; Q9UBB5; TR-FRET; inhibition, % at 4.4 µM; actives 0.31% (n = 370,000); in the data active = inhibition above about 13%
SIAE inh = blocks human sialic acid acetylesterase; Q9HAT2; SIAE FP-Rh probe binding, fluorescence polarization; actives 0.69% (n = 370,000); inhibition, % at 9.66 µM;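 active = inhibition above a cutoff: mean of compounds within the control limits plus 3 SD of those, cut at about 17% in these data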;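 also: 0% = plate median of compound wells and 100% = probe without SIAE protein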
UHRF1 MBD2 ctr = UHRF1 methyl-DNA binding inhibition. Q96T88. UHRF1 binding to methylated oligo, TR-FRET. inhibition, % at 4.4 µM. actives 0.75% (n = 370,000); in the data active = inhibition above about 21%;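 also: UHRF1 SRA domain binding a hemimethylated CpG hairpin DNA probe; 0% = median of test compound wells and 100% = reference inhibitor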
Target sequence (Q96T88 whole entry, looked up, the tested form may be a part): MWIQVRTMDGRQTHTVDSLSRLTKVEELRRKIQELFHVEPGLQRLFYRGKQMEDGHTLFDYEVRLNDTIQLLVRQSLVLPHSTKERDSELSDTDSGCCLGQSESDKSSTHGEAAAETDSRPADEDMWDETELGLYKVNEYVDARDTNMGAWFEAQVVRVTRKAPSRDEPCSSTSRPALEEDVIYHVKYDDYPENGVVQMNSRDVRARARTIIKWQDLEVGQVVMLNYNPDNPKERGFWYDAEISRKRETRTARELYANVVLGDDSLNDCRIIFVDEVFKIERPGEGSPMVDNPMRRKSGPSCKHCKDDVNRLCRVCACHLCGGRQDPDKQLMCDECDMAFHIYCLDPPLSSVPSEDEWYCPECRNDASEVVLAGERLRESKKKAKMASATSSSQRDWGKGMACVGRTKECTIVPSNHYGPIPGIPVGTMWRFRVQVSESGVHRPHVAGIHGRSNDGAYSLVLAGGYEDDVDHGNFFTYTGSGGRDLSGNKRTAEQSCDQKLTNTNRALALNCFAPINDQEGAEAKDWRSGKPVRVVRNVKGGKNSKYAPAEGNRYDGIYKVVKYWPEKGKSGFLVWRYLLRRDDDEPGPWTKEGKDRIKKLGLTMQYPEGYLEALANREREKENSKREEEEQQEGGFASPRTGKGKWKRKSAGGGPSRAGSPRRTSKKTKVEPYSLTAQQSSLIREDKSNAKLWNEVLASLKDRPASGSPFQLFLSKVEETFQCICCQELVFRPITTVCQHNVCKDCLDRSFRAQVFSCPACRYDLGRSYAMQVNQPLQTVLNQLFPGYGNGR
LEDGF integ inh = blocks HIV-1 LEDGF/p75-dependent DNA integration | TR-FRET IN-LEDGF/p75 DNA integration, Eu/Cy5 | actives 0.64% (n = 370,000) | inhibition, % at 3.7 µM;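 active = inhibition above the screen-wide mean plus 3 SD, cut at about 13% in these data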;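 also: signal is the Cy5 over europium emission ratio at 671 and 618 nm; 0% = plate median of compound wells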
SIAE inh conf = human SIAE inhibition, confirmation | shares compounds with SIAE inh | SIAE FP-Rh activity-based probe, fluorescence polarization | inhibition, % at 9.66 µM | actives 13% (n = 2,300);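 active = mean inhibition of the replicates above the hit cutoff set in the primary screen, cut at about 17% in these data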;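 also: 0% = SIAE with DMSO and probe and 100% = probe without SIAE; inhibitors lower polarization as more probe stays unbound to SIAE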
Active calls of the source: *; · = not tested or not shown. Sampled rows, rich in hits. Any-hit rate of the full collection: about 3.3%.

SMILES	TDP2 absorb	PRMT1 inh	MBD2 inh	SIAE inh	UHRF1 MBD2 ctr	LEDGF integ inh	SIAE inh conf
CCCCOc1ccc(C(=O)N/C(=C\c2cccc([N+](=O)[O-])c2)C(=O)OCCC)cc1	6	0	-4	3	4	-4	·
C/C(=N\NC(=O)c1ccc(N2CCCC2=O)cc1)c1ccc(O)cc1O	-3	1	-7	22*	0	-4	-2
c1ccc(CCNc2nc(-c3ccccn3)cs2)cc1	13	0	2	-9	-2	7	·
O=C(CCCOc1ccc(Cl)cc1Cl)Nc1ccc(O)cc1C(=O)O	2	5	-1	17*	-3	-1	-8
CCc1ccccc1NC(=O)C1CCC(=O)N(c2ccc(OC)cc2)C1c1ccc(OC)cc1 (stereo not drawn)	-1	-13	0	-1	0	2	·
CCOc1ccc(-n2c(SCC(=O)Nc3cc(C)c(NC(=O)c4ccccc4)cc3OC)nnc2-c2ccncc2)cc1	-2	-1	1	-5	-1	4	·
O=C(NN=Cc1ccc(N2CCOCC2)s1)c1ccc([N+](=O)[O-])cc1	-11	2	-21	24*	-13	-6	1
Cn1cccc1Cc1nnc(SCC(=O)Nc2ccc3c(c2)OCCO3)n1-c1ccc(F)cc1	11	8	3	20*	0	-2	-5
CCCC(=O)N1CCC[C@]2(CC[C@H](CCC(C)=O)O2)C1	-2	4	3	2	4	1	·
COCCN(C(=O)c1ccc2ccccc2c1)c1c(N)n(Cc2ccccc2)c(=O)[nH]c1=O	-4	1	6	-2	4	1	·
C[C@H]1COc2c3ccccc3nn21	-4	-2	-2	4	-2	-2	·
Clc1ccc(N2CCCCCC2)nn1	3	-1	-4	18*	1	0	-7
COc1cc(CNc2ccc3[nH]c(=O)[nH]c3c2)cc(Br)c1OCc1ccccc1F	15	12	-4	21*	2	4	13
CCN1C(=O)CC(N2CCC(c3nc4ccccc4[nH]3)CC2)C1=O (stereo not drawn)	-9	-4	-5	3	3	4	·
CCN(CC)CCNc1nc2c(c(=O)[nH]c(=O)n2C)n1CCCc1ccccc1	17	-6	0	19*	-2	2	3
COc1ccc(C2Nc3ccccc3C(=O)N2Cc2ccco2)cc1COc1c(C)cc(NC(C)=O)cc1C (stereo not drawn)	-13	1	0	-18	2	2	·
CSc1ccc(C=NNc2ccc(S(=O)(=O)Nc3ccccc3C(=O)O)cc2[N+](=O)[O-])cc1	0	2	4	12	1	2	·
COc1ccc(N2C(=O)CSC2c2cccc(OC)c2OC)cc1 (stereo not drawn)	5	1	3	23*	-2	-1	-8
O=C(CN(Cc1ccc(Br)cc1)S(=O)(=O)c1ccccc1)NCC1CCCO1 (stereo not drawn)	7	-2	-3	18*	-1	1	16
CN(C)/C=C(\C(=O)c1ccc(Cl)cc1)c1nnnn1-c1ccc(Cl)cc1	6	0	-6	18*	0	3	-5
CN(C)c1ccc(C2Nc3cccc4cccc(c34)N2)cc1	0	4	0	38*	-1	-3	7
COc1ccccc1Nc1ccc2c(O)cc(S(=O)(=O)O)cc2c1	0	37*	24*	28*	47*	36*	53*
Cc1nc(N2CCN(S(=O)(=O)c3ccc(Br)cc3)CC2)c2c(C)c(C)sc2n1	10	-3	-1	19*	0	3	-7
COc1cc(OC)c2cc(C(=O)N/N=C/c3ccccc3O)[nH]c2c1	-22	7	5	25*	-3	-4	5
COC(=O)[C@]12C[C@H](CC(=O)N3CCN(C(=O)c4ccco4)CC3)C(=O)N(CCC3=CCCCC3)C1=C[C@H](C1CCCC1)O[C@@H]2C	-7	1	-6	-5	-1	3	·
